Article PMC10228392 (mAbs, 2023)
Residue numbers refer to the chain shown, from its start. Names and notes keep the numbering of the source.

Tests used:
α-caff VHH = tested on: α-caff VHH; parameters: species or system llama; conditions: binding to anti-caffeine VHH
Method in brief: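 Anti-caffeine VHH was dialysed overnight against PBS pH 7.4. Test compound at 50 µM in the syringe was titrated into 10 µM VHH in the cell at 25°C, as 27 injections of 10 µL.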

[1] = biological target: anti-caffeine VHH produced through grafting CDR regions (Caffgraft); test: AUC
VHH:VHH dimer = test: Analytical ultracentrifugation, sedimentation equilibrium; type: binding; conditions: with vs without stoichiometric caffeine
Method in brief: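 Sedimentation equilibrium on tag-free, E. coli-expressed anti-caffeine VHH (WT, and F47R with caffeine) at 3, 10 and 30 µM, alone or with stoichiometric caffeine (1.5, 5, 15 µM), at 20°C. Cells were spun 24 h at 27,000, 32,000 and 44,000 rpm and scanned at 294, 260 and 236 nm. All speeds and concentrations were analysed globally: a single-exponential fit gave weight-averaged MW, then a monomer-dimer fit gave assembly constants.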

[2] = biological target: anti-caffeine VHH produced through grafting CDR regions (Caffgraft); test: ITC
[3] = biological target: anti-caffeine VHH produced through grafting CDR regions (Caffgraft); test: AUC; remark: listed apart in the source
[4] = Guanidinium hydrochloride chemical unfolding by circular dichroism; type: physicochemical; conditions: 25°C
[5] = Isothermal titration calorimetry
Method in brief: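 Single arginine interface variants were made by site-directed mutagenesis and expressed in E. coli, and the tag was removed. For low-affinity binding (Turnbull method), 1 mM caffeine was titrated into 100 µM VHH variant, with stoichiometry fixed at n = 0.5 in the fit. Protein concentration came from ε280 30,035 M−1 cm−1 (F47R, V104R) or 28,545 M−1 cm−1 (Y106R).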

Cn1c(=O)c2c(ncn2CC(=O)O)n(C)c1=O [theophylline-7-acetic acid]
ΔΔG° penalty (loss in affinity) relative to caffeine (α-caff VHH): ~1.5 kcal/mol

B1: anti-caffeine VHH produced through grafting CDR regions (Caffgraft) (VHH)
VHH: QVQLVESGGGLVQAGGSLRLSCTASGRTGTIYSMAWFRQAPGKEREFLATVGWSSGITYYMDSVKGRFTISRDKGKNTVYLQMDSLKPEDTAVYYCTATRAYSVGYDYWGQGTQVTVSS
Kd [1]: 23.5 µM | stoichiometry N [1]: 2 | fold higher observed dimerization affinity on caffeine binding (VHH:VHH dimer): ~28 fold | Kd [2]: 13.1 µM | Kd [3]: 0.848 µM | loss of stability (ΔGu) relative to anti-RNase A VHH [4]: approximately 1.5 kcal/mol | m-value ([4]; guanidinium hydrochloride): 2.62 ± 0.06 kcal mol^−1M^−1 | ΔGu ([4]; guanidinium hydrochloride, PBS pH 7.4, 10 μM VHH): 7.6 ± 0.2 kcal/mol

B2: α-caff VHH-F47R: anti-caffeine VHH dimer interface variant with arginine at F47 (Kabat numbering) (antibody, V domains shown)
VH: B1 VHH with F47R
ΔΔG° (weaker caffeine binding affinity than anti-caffeine VHH) [5]: > 5 kcal/mol
